Source: ChEMBL document CHEMBL1147363, “Inhibitory effect of carnosic acid on HIV-1 protease in cell-free assays [corrected]” (J Nat Prod, 1993)
Values after ≈ are worked out from the molar mass of the structure shown. Active and inactive are the calls of the source. The rule behind the calls is not given here.

Legend:
Cathepsin D (Bos taurus) = target: T1, Cathepsin D (Bos taurus) (UniProt P80209); assay: Inhibition of bovine spleen cathepsin D up to 10 ug/ml
T1 sequence (whole entry): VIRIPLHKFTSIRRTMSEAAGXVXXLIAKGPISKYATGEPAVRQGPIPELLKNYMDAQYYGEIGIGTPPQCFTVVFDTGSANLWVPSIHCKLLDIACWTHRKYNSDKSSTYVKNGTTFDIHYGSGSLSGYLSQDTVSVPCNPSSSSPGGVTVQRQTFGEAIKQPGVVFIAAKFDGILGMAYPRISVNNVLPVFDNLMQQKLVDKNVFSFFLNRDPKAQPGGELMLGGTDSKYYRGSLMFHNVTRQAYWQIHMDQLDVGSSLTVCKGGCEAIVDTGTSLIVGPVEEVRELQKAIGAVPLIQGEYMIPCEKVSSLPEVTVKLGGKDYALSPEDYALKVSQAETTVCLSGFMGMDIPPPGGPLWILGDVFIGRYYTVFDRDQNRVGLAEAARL
How it was run: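 Cathepsin D purified from bovine spleen, 40 nM final. Compound (DMSO stock diluted in 0.1 M Na acetate pH 3.5) preincubated with enzyme 10 min. 2% hemoglobin substrate added, 10 min at 37°. Stopped with 0.33 M trichloroacetic acid. Soluble products treated with NaOH and Folin-Ciocalteu reagent; absorbance read at 750 nm. Tested up to 10 μg/ml.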

Sus scrofa = species: Sus scrofa; assay: Inhibition of pig pepsin up to 10 ug/ml
How it was run: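 Porcine pepsin, 40 nM final. Compound stock diluted in 0.01 M HCl and preincubated with enzyme 10 min at room temperature. 2% hemoglobin substrate (pH 1.8) added, 10 min at 37°. Stopped with 0.33 M TCA; activity by modified Anson hemoglobin method. Tested up to 10 μg/ml.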

[1] = target: Protease (Human immunodeficiency virus 1) (UniProt Q9YQ12); assay: Inhibition of HIV1 recombinant protease expressed in Escherichia coli BL21 (DE3) cells by SDS-PAGE
Sequence of Protease (Human immunodeficiency virus 1) (Q9YQ12 as listed by the source): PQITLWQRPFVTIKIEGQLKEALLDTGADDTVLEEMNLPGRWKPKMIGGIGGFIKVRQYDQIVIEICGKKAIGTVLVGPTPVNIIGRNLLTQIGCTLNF

[2] = test system: Human immunodeficiency virus 1; assay: Antiviral activity against HIV1 replication infected in human MT2 cells assessed as reduction in plaque formation after 3 days by MTT assay; type: functional; conditions: Human immunodeficiency virus 1, MT2, 72 h
How it was run: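 MT-2 cells pretreated 30 min at room temperature with compound (DMSO stock diluted in RPMI), infected with HIV-1 (3b or rf) 1 h at 36°, washed, then grown 3 days in compound-containing RPMI. Progeny titre measured by plaque assay on poly-L-lysine-coated MT-2 monolayers under agarose overlays, stained with MTT. Activity expressed as percent reduction in titre versus untreated virus; IC90 reported.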

H9 = assay: Cytotoxicity against human H9 cells after 3 or 5 days by XTT assay; type: cell-based; conditions: h9, 120 h
How it was run: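 Cells seeded at 1×10^5 per well with graded compound concentrations and grown at 36° for 3 or 5 days depending on cell type. XTT (1 mg/ml, with 0.025 mM phenazine methosulfate) added, 1 h at 36°, OD450 read. TC90 is the concentration giving 90% reduction in viable cells.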

CC(C)c1cc2c(c(O)c1O)[C@@]13CCCC(C)(C)[C@@H]1[C@H](OC3=O)[C@H]2O
Activity (Cathepsin D (Bos taurus)): inactive
Activity (Sus scrofa): inactive
IC90 [1]: 0.6 µg/mL

CC(C)c1cc2c(c(O)c1O)[C@@]1(C(=O)O)CCCC(C)(C)[C@@H]1CC2 [CARNOSIC ACID]
Activity (Cathepsin D (Bos taurus)): inactive
IC90 [2]: 0.32 µg/mL (≈ 0.963 µM)
Activity (Sus scrofa): inactive
IC90 [1]: 0.08 µg/mL
TC90 (H9): 0.36 µg/mL (≈ 1.08 µM)

CO[C@H]1c2cc(C(C)C)c(O)c(O)c2[C@@]23CCCC(C)(C)[C@@H]2[C@@H]1OC3=O
Activity (Cathepsin D (Bos taurus)): inactive
Activity (Sus scrofa): inactive
IC90 [1]: 1.5 µg/mL

COc1c(C(C)C)cc2c(c1OC)[C@@]13CCCC(C)(C)[C@@H]1C[C@@H]2OC3=O
Activity (Cathepsin D (Bos taurus)): inactive
Activity (Sus scrofa): inactive
IC90 [1]: > 10 µg/mL

CCO[C@H]1c2cc(C(C)C)c(O)c(O)c2[C@@]23CCCC(C)(C)[C@@H]2[C@@H]1OC3=O
Activity (Cathepsin D (Bos taurus)): inactive
Activity (Sus scrofa): inactive
IC90 [1]: 1.7 µg/mL

CC(C)c1cc2c(c(O)c1O)[C@@]13CCCC(C)(C)[C@@H]1C[C@@H]2OC3=O
Activity (Cathepsin D (Bos taurus)): inactive
Activity (Sus scrofa): inactive
IC90 [1]: > 10 µg/mL
